In brackets after ≈: the same amount, converted by molar mass. Bridge positions count the residues as written; N and C are the ends. Square brackets hold non-standard residues; d marks the D form. Peptide text beside a SMILES is read from it. * marks the point of attachment. Octanoyl(6-Me) = CCC(C)CCCCC(=O)*; Orn = NCCC[C@H](N)C(=O)O; Dab = NCC[C@H](N)C(=O)O
Columns and labels:
Staphylococcus aureus [1] = experiment: Antibacterial activity against methicillin-resistant Staphylococcus aureus MS29202 after 18 to 20 hrs by agar dilution method; format: functional
How it was run: (§1)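 Agar dilution per CLSI. Overnight broth cultures were diluted 100-fold, and one loopful (about 10^5 to 10^4 CFU) was spotted onto agar plates containing the CD. Growth was scored after 18–20 h at 37 °C. MIC values are in µM.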

Salmonella typhimurium = experiment: Antibacterial activity against drug-sensitive Salmonella typhimurium LT2 after 20 hrs by liquid microdilution method; format: functional, Salmonella enterica subsp. enterica serovar Typhimurium; details: Salmonella enterica, LT2, 20 h
How it was run: (§2)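 Two-fold serial dilutions of compound in Mueller–Hinton broth, inoculated with 1 × 10^4 cells and cultured at 37 °C for 20 h in microtiter wells.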

Enterococcus faecium = experiment: Antibacterial activity against drug-resistant Enterococcus faecium MS29120 after 18 to 20 hrs by agar dilution method; format: functional; how it was run: as §1
[2] = Hemolytic activity in rabbit RBC at 20 uM after 20 mins relative to control; format: ADME, cell-based, Oryctolagus cuniculus, Erythrocyte; details: rabbit red blood cells (erythrocytes), read-out: Activity
How it was run: (§3)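 Rabbit erythrocytes suspended in 150 mM NaCl/10 mM Hepes-NaOH, pH 7.4, at 0.5% hematocrit (final) and incubated with compound at 37 °C. The table footnote gives 20 min; the methods section gives 30 min. Hemolysis was read as absorbance at 540 nm, with 50 µM lysolecithin defining 100% hemolysis.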

[3] = Hemolytic activity in rabbit RBC at 50 uM after 20 mins relative to control; format: ADME, cell-based, Oryctolagus cuniculus, Erythrocyte; details: rabbit red blood cells (erythrocytes), read-out: Activity; how it was run: as §3
[4] = Hemolytic activity in rabbit RBC at 2 uM after 20 mins relative to control; format: ADME, cell-based, Oryctolagus cuniculus, Erythrocyte; details: rabbit red blood cells (erythrocytes), read-out: Activity; how it was run: as §3
Staphylococcus aureus [5] = experiment: Antibacterial activity against methicillin-sensitive Staphylococcus aureus FDA 209P after 20 hrs by liquid microdilution method; format: functional; how it was run: as §2
Pseudomonas aeruginosa = experiment: Antibacterial activity against drug-sensitive Pseudomonas aeruginosa PAO1 after 20 hrs by liquid microdilution method; format: functional; details: PAO1, 20 h; how it was run: as §2
Streptococcus agalactiae = experiment: Antibacterial activity against drug-resistant Streptococcus agalactiae B1 after 18 to 20 hrs by agar dilution method; format: functional; how it was run: as §1
Bacillus subtilis = experiment: Antibacterial activity against drug-sensitive Bacillus subtilis 168 after 20 hrs by liquid microdilution method; format: functional; details: subsp. subtilis str. 168, 20 h; how it was run: as §2
[6] = Hemolytic activity in rabbit RBC at 5 uM after 20 mins relative to control; format: ADME, cell-based, Oryctolagus cuniculus, Erythrocyte; details: rabbit red blood cells (erythrocytes), read-out: Activity; how it was run: as §3
Escherichia coli = experiment: Antibacterial activity against drug-sensitive Escherichia coli K-12 W3110 after 20 hrs by liquid microdilution method; format: functional; details: K-12 substr. W3110, 20 h; how it was run: as §2
[7] = Hemolytic activity in rabbit RBC at 10 uM after 20 mins relative to control; format: ADME, cell-based, Oryctolagus cuniculus, Erythrocyte; details: rabbit red blood cells (erythrocytes), read-out: Activity; how it was run: as §3
[8] = Hemolytic activity in rabbit RBC at 1 uM after 20 mins relative to control; format: ADME, cell-based, Oryctolagus cuniculus, Erythrocyte; details: rabbit red blood cells (erythrocytes), read-out: Activity; how it was run: as §3
Enterococcus faecalis [9] = experiment: Antibacterial activity against drug-resistant Enterococcus faecalis MS29030 after 18 to 20 hrs by agar dilution method; format: functional; how it was run: as §1
Enterococcus faecalis [10] = experiment: Antibacterial activity against vancomycin-resistant Enterococcus faecalis MS29016 after 18 to 20 hrs by agar dilution method; format: functional; how it was run: as §1
[11] = Lipophilicity, log P of the compound; format: physicochemical; details: octanol/water

Row | Compound | MIC (Staphylococcus aureus [1]) | MIC (Salmonella typhimurium) | MIC (Enterococcus faecium) | hemolysis at 20 min, 20 µM [2] | hemolysis at 20 min, 50 µM [3] | hemolysis at 20 min, 2 µM [4] | MIC (Staphylococcus aureus [5]) | MIC (Pseudomonas aeruginosa) | MIC (Streptococcus agalactiae) | MIC (Bacillus subtilis) | hemolysis at 20 min, 5 µM [6] | MIC (Escherichia coli) | hemolysis at 20 min, 10 µM [7] | hemolysis at 20 min, 1 µM [8] | MIC (Enterococcus faecalis [9]) | MIC (Enterococcus faecalis [10]) | logP [11]
1 | CCC(CC)CNCc1cn(C[C@H]2O[C@@H]3O[C@H]4[C@H](O)[C@@H](O)[C@@H](O[C@H]5[C@H](O)[C@@H](O)[C@@H](O[C@H]6[C@H](O)[C@@H](O)[C@@H](O[C@H]7[C@H](O)[C@@H](O)[C@@H](O[C@H]8[C@H](O)[C@@H](O)[C@@H](O[C@H]9[C@H](O)[C@@H](O)[C@@H](O[C@H]2[C@H](O)[C@H]3O)O[C@@H]9Cn2cc(CNCC(CC)CC)nn2)O[C@@H]8Cn2cc(CNCC(CC)CC)nn2)O[C@@H]7Cn2cc(CNCC(CC)CC)nn2)O[C@@H]6Cn2cc(CNCC(CC)CC)nn2)O[C@@H]5Cn2cc(CNCC(CC)CC)nn2)O[C@@H]4Cn2cc(CNCC(CC)CC)nn2)nn1 | 21 µM (≈ 48 µg/mL) | 42 µM (≈ 96 µg/mL) | 10 µM (≈ 22.8 µg/mL) | 8% | 12% | 1% | 3 to 5 µM (≈ 6.85 to 11.4 µg/mL) | 42 µM (≈ 96 µg/mL) | 3 µM (≈ 6.85 µg/mL) | 3 µM (≈ 6.85 µg/mL) | 3% | 10 µM (≈ 22.8 µg/mL) | 8% | 5% | > 42 µM | 21 µM (≈ 48 µg/mL) | -0.08
2 | O[C@@H]1[C@@H](O)[C@H]2O[C@H]3[C@H](O)[C@@H](O)[C@@H](O[C@H]4[C@H](O)[C@@H](O)[C@@H](O[C@H]5[C@H](O)[C@@H](O)[C@@H](O[C@H]6[C@H](O)[C@@H](O)[C@@H](O[C@H]7[C@H](O)[C@@H](O)[C@@H](O[C@H]8[C@H](O)[C@@H](O)[C@@H](O[C@@H]1[C@@H](Cn1cc(CNCCc9ccccc9)nn1)O2)O[C@@H]8Cn1cc(CNCCc2ccccc2)nn1)O[C@@H]7Cn1cc(CNCCc2ccccc2)nn1)O[C@@H]6Cn1cc(CNCCc2ccccc2)nn1)O[C@@H]5Cn1cc(CNCCc2ccccc2)nn1)O[C@@H]4Cn1cc(CNCCc2ccccc2)nn1)O[C@@H]3Cn1cc(CNCCc2ccccc2)nn1 | 20 µM (≈ 48.5 µg/mL) | 10 µM (≈ 24.2 µg/mL) | 20 µM (≈ 48.5 µg/mL) | 23% | 40% | 3% | 3 to 5 µM (≈ 7.27 to 12.1 µg/mL) | 10 µM (≈ 24.2 µg/mL) | 10 µM (≈ 24.2 µg/mL) | 3 µM (≈ 7.27 µg/mL) | 7% | 10 µM (≈ 24.2 µg/mL) | 12% | 3% | 40 µM (≈ 97 µg/mL) | 40 µM (≈ 97 µg/mL) | -0.13
3 | O[C@@H]1[C@@H](O)[C@H]2O[C@H]3[C@H](O)[C@@H](O)[C@@H](O[C@H]4[C@H](O)[C@@H](O)[C@@H](O[C@H]5[C@H](O)[C@@H](O)[C@@H](O[C@H]6[C@H](O)[C@@H](O)[C@@H](O[C@H]7[C@H](O)[C@@H](O)[C@@H](O[C@H]8[C@H](O)[C@@H](O)[C@@H](O[C@@H]1[C@@H](Cn1cc(CNCC9CCC9)nn1)O2)O[C@@H]8Cn1cc(CNCC2CCC2)nn1)O[C@@H]7Cn1cc(CNCC2CCC2)nn1)O[C@@H]6Cn1cc(CNCC2CCC2)nn1)O[C@@H]5Cn1cc(CNCC2CCC2)nn1)O[C@@H]4Cn1cc(CNCC2CCC2)nn1)O[C@@H]3Cn1cc(CNCC2CCC2)nn1 | > 43 µM | > 43 µM | > 43 µM | 0% | 0% | 0% | 5 to 11 µM (≈ 10.9 to 23.9 µg/mL) | > 43 µM | > 43 µM | 3 µM (≈ 6.52 µg/mL) | 0% | > 43 µM | 0% | 0% | > 43 µM | > 43 µM | -1
4 | CCCCCCC(N)c1cn(C[C@H]2O[C@@H]3O[C@H]4[C@H](O)[C@@H](O)[C@@H](O[C@H]5[C@H](O)[C@@H](O)[C@@H](O[C@H]6[C@H](O)[C@@H](O)[C@@H](O[C@H]7[C@H](O)[C@@H](O)[C@@H](O[C@H]8[C@H](O)[C@@H](O)[C@@H](O[C@H]9[C@H](O)[C@@H](O)[C@@H](O[C@H]2[C@H](O)[C@H]3O)O[C@@H]9Cn2cc(C(N)CCCCCC)nn2)O[C@@H]8Cn2cc(C(N)CCCCCC)nn2)O[C@@H]7Cn2cc(C(N)CCCCCC)nn2)O[C@@H]6Cn2cc(C(N)CCCCCC)nn2)O[C@@H]5Cn2cc(C(N)CCCCCC)nn2)O[C@@H]4Cn2cc(C(N)CCCCCC)nn2)nn1 (stereo partly drawn) | 10 µM (≈ 22.8 µg/mL) | 10 µM (≈ 22.8 µg/mL) | 21 µM (≈ 48 µg/mL) | 113% | 118% | 37% | 3 to 10 µM (≈ 6.85 to 22.8 µg/mL) | 21 µM (≈ 48 µg/mL) | 10 µM (≈ 22.8 µg/mL) | 5 µM (≈ 11.4 µg/mL) | 101% | 10 µM (≈ 22.8 µg/mL) | 109% | 10% | 42 µM (≈ 96 µg/mL) | 21 µM (≈ 48 µg/mL) | -0.18
5 | O[C@@H]1[C@@H](O)[C@H]2O[C@H]3[C@H](O)[C@@H](O)[C@@H](O[C@H]4[C@H](O)[C@@H](O)[C@@H](O[C@H]5[C@H](O)[C@@H](O)[C@@H](O[C@H]6[C@H](O)[C@@H](O)[C@@H](O[C@H]7[C@H](O)[C@@H](O)[C@@H](O[C@H]8[C@H](O)[C@@H](O)[C@@H](O[C@@H]1[C@@H](Cn1cc(CNCC9CC9)nn1)O2)O[C@@H]8Cn1cc(CNCC2CC2)nn1)O[C@@H]7Cn1cc(CNCC2CC2)nn1)O[C@@H]6Cn1cc(CNCC2CC2)nn1)O[C@@H]5Cn1cc(CNCC2CC2)nn1)O[C@@H]4Cn1cc(CNCC2CC2)nn1)O[C@@H]3Cn1cc(CNCC2CC2)nn1 | – | > 45 µM | – | 0% | 0% | 0% | > 45 µM | > 45 µM | – | > 45 µM | 0% | > 45 µM | 0% | 0% | – | – | -1.4
6 | CCC(C)CCCCC(=O)N[C@@H](CCN)C(=O)N[C@H](C(=O)N[C@@H](CCN)C(=O)N[C@H]1CCNC(=O)[C@H]([C@@H](C)O)NC(=O)[C@H](CCN)NC(=O)[C@H](CCN)NC(=O)[C@H](CC(C)C)NC(=O)[C@@H](Cc2ccccc2)NC(=O)[C@H](CCN)NC1=O)[C@@H](C)O (stereo partly drawn) ({Octanoyl(6-Me)}-[Dab]T[Dab][Dab][Dab][dF]L[Dab][Dab]T; lactam 4-C) | – | 1 µM (≈ 1.2 µg/mL) | – | – | – | – | 23 µM (≈ 27.7 µg/mL) | 1 µM (≈ 1.2 µg/mL) | – | 6 µM (≈ 7.22 µg/mL) | – | 1 µM (≈ 1.2 µg/mL) | – | – | – | – | –
7 | CC(C)C[C@@H]1NC(=O)[C@H](CCCN)NC(=O)[C@H](C(C)C)NC(=O)[C@@H]2CCCN2C(=O)[C@@H](Cc2ccccc2)NC(=O)[C@H](CC(C)C)NC(=O)[C@H](CCCN)NC(=O)[C@H](C(C)C)NC(=O)[C@@H]2CCCN2C(=O)[C@@H](Cc2ccccc2)NC1=O (cyclo(V[Orn]L[dF]PV[Orn]L[dF]P)) | – | – | – | – | – | – | 7 µM (≈ 7.99 µg/mL) | 56 µM (≈ 63.9 µg/mL) | – | – | – | 28 µM (≈ 32 µg/mL) | – | – | – | – | –

— ChEMBL document CHEMBL4257484, “Membrane-active antimicrobial poly(amino-modified alkyl) β-cyclodextrins synthesized via click reactions” (Medchemcomm, 2018)
